Data as given in ChEMBL document CHEMBL1153527, “Discovery of a novel series of quinolone and naphthyridine derivatives as potential topoisomerase I inhibitors by scaffold modification” (J Med Chem, 2009).

Tests used:
[1] = system: KB; test: Cytotoxicity against human KB cells after 48 hrs by MTT assay; format: functional, cell-based
[2] = system: A2780; test: Cytotoxicity against human A2780 cells after 48 hrs by MTT assay; format: functional, cell-based; conditions: A2780, 48 h
[3] = system: Bel-7402; test: Cytotoxicity against human Bel7402 cells after 48 hrs by MTT assay; format: functional, cell-based; conditions: Bel-7402, 48 h
[4] = Cytotoxicity against estrogen receptor-negative human […] cells expressing p53 mutant after 48 hrs by SRB assay; format: functional, cell-based
In short: (§1)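 Cell lines came from CCRC, Taiwan. Cells were seeded at about 5 × 10^3 per well and left overnight. They were then given serum-free medium containing 0-10 μM compound (0.08-10 μM serial dilutions) for 48 h at 37 °C. Cells were fixed with TCA (10% final), stained with SRB (0.4% final), and the dye was dissolved in 10 mM Tris with A515 read. IC50 was taken from a fitted log concentration-response curve.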

[5] = system: A549; test: Cytotoxicity against human A549 cells expressing wild type p53 after 48 hrs by SRB assay; format: functional, cell-based; conditions: A549, 48 h; in short: as §1
[6] = system: HepG2; test: Cytotoxicity against human HepG2 cells expressing wild type p53 after 48 hrs by SRB assay; format: functional, cell-based; conditions: HepG2, 48 h; in short: as §1
[7] = system: HeLa; test: Cytotoxicity against p53-deficient human HeLa cells after 48 hrs by SRB assay; format: functional, cell-based; in short: as §1
[8] = system: HT-29; test: Cytotoxicity against human HT-29 cells expressing p53 mutant after 48 hrs by SRB assay; format: functional, cell-based; conditions: HT-29, 48 h; in short: as §1
[9] = system: AGS; test: Cytotoxicity against human AGS cells expressing wild type p53 after 48 hrs by SRB assay; format: functional, cell-based; in short: as §1
[10] = system: MCF7; test: Cytotoxicity against estrogen receptor-positive human MCF7 cells expressing wild type p53 after 48 hrs by SRB assay; format: functional, cell-based; conditions: MCF7, 48 h; in short: as §1
[11] = Cytotoxicity against p53-deficient human Hep3B cells after 48 hrs by SRB assay; format: functional, cell-based, Hep 3B2; in short: as §1
[12] = system: PC-3; test: Cytotoxicity against p53-deficient human PC3 cells after 48 hrs by SRB assay; format: functional, cell-based; conditions: PC-3, 48 h; in short: as §1
[13] = system: U-937; test: Cytotoxicity against human U937 cells expressing p53 mutant after 48 hrs by SRB assay; format: functional, cell-based; conditions: U-937, 48 h
[14] = system: THP-1; test: Cytotoxicity against human THP1 cells expressing p53 mutant after 48 hrs by SRB assay; format: functional, cell-based; conditions: THP-1, 48 h
[15] = system: K562; test: Cytotoxicity against p53-deficient human K562 cells after 48 hrs by SRB assay; format: functional, cell-based; conditions: K562, 48 h

Compound: CCn1cc(-c2nc3ccccc3s2)c(=O)c2cc(F)c(N3CCNCC3)cc21
- IC50 [1]: 28.7 µM
- IC50 [2]: 11.3 µM
- IC50 [3]: 24.3 µM

Compound: CCn1cc(-c2nc3ccc([N+](=O)[O-])cc3[nH]2)c(=O)c2cc(F)c(N3CCNCC3)nc21
- IC50 [1]: 22.4 µM
- IC50 [2]: 12.4 µM
- IC50 [3]: 10.8 µM

Compound: CCn1cc(-c2nc3ccccc3s2)c(=O)c2cc(F)c(N3CCN(C)CC3)cc21
- IC50 [1]: 19 µM
- IC50 [2]: 114 µM
- IC50 [3]: 24 µM

Compound: CCn1cc(-c2nc3ccc(Cl)cc3[nH]2)c(=O)c2cc(F)c(N3CCNCC3)nc21
- IC50 [1]: 10.3 µM
- IC50 [2]: 6.3 µM
- IC50 [3]: 21.5 µM

Compound: CCn1cc(-c2nc3ccc([N+](=O)[O-])cc3[nH]2)c(=O)c2cc(F)c(N3CCN(C)CC3)cc21
- IC50 [1]: 2.5 µM
- IC50 [2]: 4.7 µM
- IC50 [3]: 4.4 µM

Compound: CCn1cc(-c2nc3ccc([N+](=O)[O-])cc3o2)c(=O)c2cc(F)c(N3CCN(C)CC3)cc21
- IC50 [1]: 40.3 µM
- IC50 [2]: 39.6 µM
- IC50 [3]: 50.2 µM

Compound: CCn1cc(-c2nc3ccccc3o2)c(=O)c2cc(F)c(Cl)cc21
- IC50 [1]: 10.2 µM
- IC50 [2]: 78.4 µM
- IC50 [3]: 28.9 µM

Compound: CCn1cc(-c2nc3ccccc3s2)c(=O)c2cc(F)c(N3CCNCC3)nc21
- IC50 [1]: 2.4 µM
- IC50 [2]: 2.7 µM
- IC50 [3]: 2.4 µM

Compound: CCn1cc(-c2nc3ccccc3o2)c(=O)c2cc(F)c(N3CCNC(C)C3)c(F)c21 (centres undefined)
- IC50 [1]: 18.9 µM
- IC50 [2]: 83.5 µM
- IC50 [3]: 5.7 µM

Compound: CC[C@@]1(O)C(=O)OCc2c1cc1n(c2=O)Cc2cc3cc(O)ccc3nc2-1 [HYDROXYCAMPTOTHECIN]
- IC50 [1]: 0.6 µM
- IC50 [2]: 0.7 µM
- IC50 [3]: 0.2 µM

Compound: CCn1cc(-c2nc3ccc([N+](=O)[O-])cc3o2)c(=O)c2cc(F)c(N3CCNCC3)nc21
- GI50 [4]: > 10 µM
- IC50 [4]: > 10 µM
- GI50 [5]: 2.1 µM
- IC50 [5]: 7.3 µM
- GI50 [6]: > 10 µM
- IC50 [6]: > 10 µM
- IC50 [1]: 1.8 µM
- IC50 [3]: 3 µM
- GI50 [7]: > 10 µM
- IC50 [7]: > 10 µM
- GI50 [8]: > 10 µM
- IC50 [8]: > 10 µM
- GI50 [9]: 2.3 µM
- IC50 [9]: 4.4 µM
- GI50 [10]: > 10 µM
- IC50 [10]: > 10 µM
- GI50 [11]: > 10 µM
- IC50 [11]: > 10 µM
- GI50 [12]: 5.8 µM
- IC50 [12]: 9.8 µM
- IC50 [13]: > 10 µM
- IC50 [14]: > 10 µM
- IC50 [15]: > 10 µM

Compound: CCn1cc(-c2nc3ccc([N+](=O)[O-])cc3[nH]2)c(=O)c2cc(F)c(N3CCNC(C)C3)c(F)c21 (centres undefined)
- GI50 [4]: 1.8 µM
- IC50 [4]: 5.5 µM
- GI50 [5]: 0.6 µM
- IC50 [5]: 2.4 µM
- GI50 [6]: 1.5 µM
- IC50 [6]: 4.2 µM
- IC50 [1]: 2.3 µM
- IC50 [2]: 2.3 µM
- IC50 [3]: 1.1 µM
- GI50 [7]: 1.4 µM
- IC50 [7]: 2.4 µM
- GI50 [8]: 4.2 µM
- IC50 [8]: 7.5 µM
- GI50 [9]: 2.6 µM
- IC50 [9]: 8.2 µM
- GI50 [10]: 2.6 µM
- IC50 [10]: 4.9 µM
- GI50 [11]: 1.6 µM
- IC50 [11]: 5.5 µM
- GI50 [12]: 7.9 µM
- IC50 [12]: 9.6 µM
- IC50 [13]: > 10 µM
- IC50 [14]: 7.8 µM
- IC50 [15]: 4.7 µM

Compound: C[C@H]1COc2c(N3CCN(C)CC3)c(F)cc3c(=O)c(-c4nc5ccccc5s4)cn1c23
- IC50 [1]: 60.2 µM
- IC50 [2]: 26.6 µM
- IC50 [3]: 92.2 µM

Compound: CCn1cc(-c2nc3ccc([N+](=O)[O-])cc3s2)c(=O)c2cc(F)c(N3CCN(C)CC3)cc21
- GI50 [4]: > 10 µM
- IC50 [4]: > 10 µM
- GI50 [5]: 4.7 µM
- IC50 [5]: 10 µM
- GI50 [6]: > 10 µM
- IC50 [6]: > 10 µM
- IC50 [1]: 5.8 µM
- IC50 [2]: 4.3 µM
- IC50 [3]: 7.7 µM
- GI50 [7]: > 10 µM
- IC50 [7]: > 10 µM
- GI50 [8]: > 10 µM
- IC50 [8]: > 10 µM
- GI50 [9]: 2.6 µM
- IC50 [9]: 4.5 µM
- GI50 [10]: > 10 µM
- IC50 [10]: > 10 µM
- GI50 [11]: > 10 µM
- IC50 [11]: > 10 µM
- GI50 [12]: 5.5 µM
- IC50 [12]: 7.5 µM
- IC50 [13]: > 10 µM
- IC50 [14]: > 10 µM
- IC50 [15]: > 10 µM
